# Source: ChEMBL document CHEMBL4387708, “Enhancement of Benzothiazoles as Pteridine Reductase-1 Inhibitors for the Treatment of Trypanosomatidic Infections” (J Med Chem, 2019)
# pEC50, pIC50: −log10 of the molar value. The source made the active and inactive calls. No cut-off for these calls is given here.
# Legend:
# [1] = Thermodynamic solubility of the compound in phosphate buffered saline/50%DMSO after 24 hrs by spectrophotometric method; type: physicochemical; details: read-out: Therm_solubility
# Method in brief: (§1)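 Over-saturated suspensions (theoretical maximum 100 µg/mL) in water, PBS, PBS + 10% DMSO or PBS + 50% DMSO were stirred at 1200 rpm for 24 h at 25 °C. They were filtered at 0.2 µm and diluted 1:1 with ACN. Concentration was quantified by UV using a molar extinction coefficient determined at 340 nm.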
# [2] = Selectivity index ratio of NOAEL for human THP1 cells to EC50 for growth inhibition of Trypanosoma brucei bloodstream forms; type: toxicity; details: read-out: Selectivity Index
# Trypanosoma brucei [3] = assay: Growth inhibition of Trypanosoma brucei bloodstream forms measured after 72 hrs by resazurin-based fluorescence assay; type: organism-based
# Method in brief: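 Mid-log bloodstream-form T. brucei were seeded at a final 5 x 10^3/mL in supplemented HMI-9 with serial compound dilutions. Cultures ran 72 h at 37 °C, 5% CO₂, then 4 h more after resazurin. Fluorescence was read at ex 540/em 620 nm, and EC₅₀ was fitted by non-linear regression.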
# Trypanosoma brucei [4] = assay: Inhibition of PTR1 in Trypanosoma brucei bloodstream forms assessed as potentiation of methotrexate-induced parasitic cell growth inhibition by measuring potentiation index at 10 uM measured after 72 hrs by resazurin-based fluorescence assay relative to control (methotrexate); type: functional
# Method in brief: (§2)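 Bloodstream-form T. brucei resazurin assay: 72 h at 37 °C, 5% CO₂, then fluorescence at ex 540/em 620 nm. Benzothiazole was tested at 10 μM alone and with 4 μM methotrexate. The index is the combination's activity divided by the sum of the activities of 10 μM benzothiazole and 4 μM methotrexate given separately.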
# [5] = Thermodynamic solubility of the compound in phosphate buffered saline/10%DMSO after 24 hrs by spectrophotometric method; type: physicochemical; details: read-out: Therm_solubility; method in brief: as §1
# Trypanosoma cruzi = assay: Growth inhibition of trypomastigote form of Trypanosoma cruzi Y infected in human U2OS cells at 50 uM measured after 72 hrs by DRAQ5 DNA dye based confocal microscopic analysis relative to control; type: organism-based; details: Trypanosoma cruzi, Y, U2OS, read-out: GI
# [6] = AUC in BALB/c mouse at 1 mg/kg, iv by LC-MS analysis; type: ADME, organism-based; details: in vivo
# Method in brief: (§3)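 Snapshot PK in healthy BALB/c mice. Free compound given in 8% DMSO at 1 mg/kg IV or 20 mg/kg per os; for the formulated arm it was solubilized with hydroxypropyl-β-cyclodextrin (50%) and given at 20 mg/kg per os. Plasma levels were quantified by LC-MS on a C18 column with triple-quadrupole ESI detection in positive ion mode.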
# CYP2D6 = assay: Selectivity index ratio of IC50 for CYP2D6 (unknown origin) to EC50 for growth inhibition of Trypanosoma brucei bloodstream forms; type: toxicity; details: read-out: Ratio IC50/EC50
# [7] = Cmax in BALB/c mouse at 1 mg/kg, iv by LC-MS analysis; type: ADME, organism-based; design: dose 1 mg/kg, route intravenous; details: in vivo; method in brief: as §3
# [8] = Selectivity index ratio of GI50 for human A549 cells to EC50 for growth inhibition of Trypanosoma brucei bloodstream forms; type: toxicity; details: read-out: Ratio GI50/EC50
# [9] = tested on: Trypanosoma brucei brucei; assay: Antitrypanosomal activity against red-shifted luciferase expressing Trypanosoma brucei brucei GVR35 infected in BALB/c mouse assessed as reduction in parasite infection at 40 mg/kg, po administered twice a day as suspension in hydroxypropyl-beta-cyclodextrin solution by bioluminescence assay; type: functional, organism-based
# Method in brief: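 T. b. brucei GVR35 (luciferase-expressing) was given IP to BALB/c mice as blood carrying 1 x 10⁵ parasites from a donor mouse at first-peak parasitemia; controls received PBS. Compound was given orally as a suspension in (2-hydroxypropyl)-β-cyclodextrin solution at 40 mg/kg twice daily. […] Parasite load was read by bioluminescence imaging after subcutaneous D-luciferin under isoflurane, as total flux per ROI.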
# Leishmania infantum = assay: Growth inhibition of luciferase expressing Leishmania infantum axenic amastigotes infected in human THP1 cells at 10 uM measured after 72 hrs by steady-glo luminescence assay relative to control; type: organism-based; details: leishmania infantum, 72 h, 10 µM
# CYP3A4 = assay: Selectivity index ratio of IC50 for CYP3A4 (unknown origin) to EC50 for growth inhibition of Trypanosoma brucei bloodstream forms; type: toxicity; details: read-out: Ratio IC50/EC50
# [10] = Cytotoxicity against human A549 cells after 48 hrs by Celltiter-glo assay; type: cell-based
# [11] = target: Voltage-gated inwardly rectifying potassium channel KCNH2 (Homo sapiens, UniProt Q12809); assay: Displacement of Tracer Red from human ERG by fluorescence polarization assay
# Sequence of Voltage-gated inwardly rectifying potassium channel KCNH2 (Q12809 whole entry): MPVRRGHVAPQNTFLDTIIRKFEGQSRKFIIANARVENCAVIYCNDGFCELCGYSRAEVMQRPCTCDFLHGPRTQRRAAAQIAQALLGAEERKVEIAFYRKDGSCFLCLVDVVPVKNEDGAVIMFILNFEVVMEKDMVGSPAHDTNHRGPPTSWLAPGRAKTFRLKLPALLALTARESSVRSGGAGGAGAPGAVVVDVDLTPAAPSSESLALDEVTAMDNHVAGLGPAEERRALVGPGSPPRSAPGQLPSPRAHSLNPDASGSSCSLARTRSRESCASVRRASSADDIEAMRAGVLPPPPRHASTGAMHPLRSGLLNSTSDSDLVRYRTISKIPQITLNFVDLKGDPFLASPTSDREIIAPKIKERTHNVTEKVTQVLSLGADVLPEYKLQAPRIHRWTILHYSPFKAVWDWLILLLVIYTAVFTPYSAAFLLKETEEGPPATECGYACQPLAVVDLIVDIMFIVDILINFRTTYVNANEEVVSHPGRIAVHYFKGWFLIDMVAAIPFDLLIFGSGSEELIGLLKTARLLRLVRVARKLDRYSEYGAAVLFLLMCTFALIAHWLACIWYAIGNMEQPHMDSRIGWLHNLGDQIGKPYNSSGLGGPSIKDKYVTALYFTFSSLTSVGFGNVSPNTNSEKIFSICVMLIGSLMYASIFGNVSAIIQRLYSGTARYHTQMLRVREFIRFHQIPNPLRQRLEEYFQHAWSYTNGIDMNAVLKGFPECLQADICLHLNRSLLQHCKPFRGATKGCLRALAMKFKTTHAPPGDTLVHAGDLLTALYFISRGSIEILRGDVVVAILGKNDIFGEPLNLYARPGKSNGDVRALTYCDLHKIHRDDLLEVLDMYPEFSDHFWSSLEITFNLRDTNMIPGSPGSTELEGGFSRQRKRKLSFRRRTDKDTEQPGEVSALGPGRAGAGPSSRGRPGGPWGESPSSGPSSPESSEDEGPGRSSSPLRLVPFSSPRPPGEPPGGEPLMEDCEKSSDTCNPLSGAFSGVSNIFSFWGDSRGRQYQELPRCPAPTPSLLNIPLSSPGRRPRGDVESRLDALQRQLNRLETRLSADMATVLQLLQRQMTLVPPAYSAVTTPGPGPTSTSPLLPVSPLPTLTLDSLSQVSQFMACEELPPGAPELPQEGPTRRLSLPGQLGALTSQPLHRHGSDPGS
# Trypanosoma brucei [12] = assay: Growth inhibition of Trypanosoma brucei bloodstream forms at 10 uM measured after 72 hrs by resazurin-based fluorescence assay relative to control; type: organism-based; details: Trypanosoma brucei, read-out: GI
# CYP1A2 = assay: Selectivity index ratio of IC50 for CYP1A2 (unknown origin) to EC50 for growth inhibition of Trypanosoma brucei bloodstream forms; type: toxicity; details: read-out: Ratio IC50/EC50
# Cytochrome P450 3A4 = Cytochrome P450 3A4 (Homo sapiens, UniProt P08684); assay: Inhibition of human CYP3A4 expressed in baculovirus infected insect cells using beetle D-luciferin as substrate preincubated for 30 mins followed by NADPH addition and measured after 30 mins by CYP450-Glo assay
# Sequence of Cytochrome P450 3A4 (P08684 whole entry): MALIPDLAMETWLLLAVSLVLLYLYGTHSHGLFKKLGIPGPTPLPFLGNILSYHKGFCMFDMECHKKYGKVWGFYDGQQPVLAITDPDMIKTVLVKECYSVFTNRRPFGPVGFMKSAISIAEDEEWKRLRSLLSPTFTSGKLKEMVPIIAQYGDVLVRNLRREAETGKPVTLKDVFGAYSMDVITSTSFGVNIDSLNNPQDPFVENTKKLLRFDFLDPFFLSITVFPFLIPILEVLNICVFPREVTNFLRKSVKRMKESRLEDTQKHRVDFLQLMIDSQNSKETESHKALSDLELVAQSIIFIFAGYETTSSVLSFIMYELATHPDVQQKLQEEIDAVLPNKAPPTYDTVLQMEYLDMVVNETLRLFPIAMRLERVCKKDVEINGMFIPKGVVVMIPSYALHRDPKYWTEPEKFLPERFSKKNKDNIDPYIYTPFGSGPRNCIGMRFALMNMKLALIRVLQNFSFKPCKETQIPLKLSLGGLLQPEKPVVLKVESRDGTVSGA
# Trypanosoma brucei [13] = assay: Inhibition of PTR1 in Trypanosoma brucei bloodstream forms assessed as potentiation of methotrexate-induced parasitic cell growth inhibition at 10 uM measured after 72 hrs by resazurin-based fluorescence assay (reference value: 19 +/- 6%); method in brief: as §2
# [14] = Half-life in BALB/c mouse at 20 mg/kg, po by LC-MS analysis; type: ADME, organism-based; details: in vivo; method in brief: as §3
# [15] = Ratio of Cmax BALB/c mouse at 20 mg/kg, po co-formulated with hydroxypropyl-beta-cyclodextrin to EC50 for Trypanosoma brucei bloodstream forms; type: ADME, organism-based; details: in vivo
# CYP2C19 = assay: Selectivity index ratio of IC50 for CYP2C19 (unknown origin) to EC50 for growth inhibition of Trypanosoma brucei bloodstream forms; type: toxicity; details: read-out: Ratio IC50/EC50
smiles,measurement,setting,value
Nc1nc2ccc(C(=O)NCc3ccccc3)cc2s1,solubility thermodynamic at 24 h,[1],> 100 µg/mL
same,selectivity ratio,[2],> 10
same,pEC50,Trypanosoma brucei [3],5.15
same,Ratio,Trypanosoma brucei [4],1.6
same,solubility thermodynamic at 24 h,[5],> 100 µg/mL
same,inhibition at 50 µM,Trypanosoma cruzi,51.3%
same,AUC,[6],1057 ng·h/mL
same,selectivity ratio,CYP2D6,> 10
same,Cmax,[7],1630 ng/mL
same,selectivity ratio,[8],> 10
same,Activity,[9],inactive
same,growth inhibition (GI),Leishmania infantum,Non-Toxic
same,selectivity ratio,CYP3A4,> 10
same,GI50 at 48 h,[10],> 25 µM
same,pIC50,[11],< 4.60
same,inhibition at 10 µM,Trypanosoma brucei [12],> 60%
same,selectivity ratio,CYP1A2,> 10
same,pIC50,Cytochrome P450 3A4,< 4.60
same,growth inhibition (GI),Trypanosoma brucei [13],30%
same,half-life,[14],43.5 h
same,Ratio,[15],1.9
same,selectivity ratio,CYP2C19,> 10
